In ChEMBL document CHEMBL2321845, “Discovery of 4-Aryl-2-benzoyl-imidazoles as tubulin polymerization inhibitor with potent antiproliferative properties” (J Med Chem, 2013):

Tests used:
[1] = system: A-375; experiment: Cytotoxicity against human A375 cells assessed as growth inhibition after 48 hrs by SRB assay; assay type: functional, cell-based; conditions: A-375, 48 h
Outline: (§1)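 Melanoma cells from ATCC, grown in DMEM with 10% FBS at 37°C under 5% CO2. Seeded at 1000–5000 cells/well according to growth rate and exposed to a range of compound concentrations for 48 h, in three to five replicates. Cells were fixed with 10% TCA, stained with 0.4% SRB and read at 540 nm.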

[2] = system: MDA-MB-435; experiment: Cytotoxicity against human MDA-MB-435 cells assessed as growth inhibition after 48 hrs by SRB assay; assay type: functional, cell-based; conditions: MDA-MB-435, 48 h
[3] = Cytotoxicity against human MDA-MB-435/LCC6MDR1 cells assessed as growth inhibition after 48 hrs by SRB assay; assay type: functional, cell-based, MDA-MB-435/LCC6 MDR1; conditions: Homo sapiens, MDA-MB-435/LCC6 MDR1, 48 h
[4] = Cytotoxicity against human WM164 cells assessed as growth inhibition after 48 hrs by SRB assay; assay type: functional, cell-based; conditions: WM164, 48 h
Outline: as §1, with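 “nm. IC50 (50% growth inhibition versus untreated control) was taken from nonlinear regression of % survival against concentration.” for “nm.”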

[5] = system: LNCaP; experiment: Cytotoxicity against human LNCAP cells assessed as growth inhibition after 96 hrs by SRB assay; assay type: functional, cell-based
Outline: (§2)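 Plated at 1000–5000 cells/well depending on growth rate and treated with graded compound concentrations for 96 h, three to five replicates. Cell number was measured by SRB: 10% TCA fixation, 0.4% SRB staining, absorbance at 540 nm. IC50 relative to untreated control came from a nonlinear regression fit.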

[6] = system: PC-3; experiment: Cytotoxicity against human PC3 cells assessed as growth inhibition after 96 hrs by SRB assay; assay type: functional, cell-based; conditions: PC-3, 96 h; outline: as §2
[7] = system: PPC-1; experiment: Cytotoxicity against human PPC1 cells assessed as growth inhibition after 96 hrs by SRB assay; assay type: functional, cell-based; conditions: PPC-1, 96 h; outline: as §2
[8] = system: DU-145; experiment: Cytotoxicity against human DU145 cells assessed as growth inhibition after 96 hrs by SRB assay; assay type: functional, cell-based; conditions: Homo sapiens, DU-145, 96 h

SMILES | IC50 [1] | IC50 [2] | IC50 [3] | IC50 [4] | IC50 [5] | IC50 [6] | IC50 [7] | IC50 [8]
CN(C)c1ccc(C(=O)c2nc(-c3ccc(N(C)C)cc3)c[nH]2)cc1 | > 50 µM | > 50 µM | > 50 µM | > 50 µM | – | – | – | –
COc1cc(C(=O)c2nc(-c3ccccc3)cn2-c2cccs2)cc(OC)c1OC | 0.02 µM | 0.025 µM | 0.027 µM | 0.008 µM | – | – | – | –
O=C(c1ccc(Cl)cc1)c1nc(-c2ccc(Cl)cc2)c[nH]1 | 35.7 µM | > 50 µM | > 50 µM | > 50 µM | > 50 µM | > 50 µM | > 50 µM | > 50 µM
COc1ccc(C(=O)c2nc(-c3ccc(OC)cc3)c[nH]2)cc1 | > 50 µM | > 50 µM | > 50 µM | > 50 µM | 6.42 µM | 23.4 µM | 38.1 µM | 9.84 µM
COc1cc(C(=O)c2nc(-c3ccc(Cl)cc3)c[nH]2)cc(OC)c1OC | 0.051 µM | 0.106 µM | 0.075 µM | 0.063 µM | 0.022 µM | 0.064 µM | 0.051 µM | 0.125 µM
COc1cc(-c2c[nH]c(C(=O)c3ccc(N(C)C)cc3)n2)cc(OC)c1OC | 47.9 µM | 29.2 µM | 40.6 µM | 46.1 µM | – | – | – | –
O=C(c1ccc(F)cc1)c1nc(-c2ccc(F)cc2)c[nH]1 | > 50 µM | > 50 µM | > 50 µM | > 50 µM | > 50 µM | > 50 µM | > 50 µM | > 50 µM
O=C(c1ccc(C(F)(F)F)cc1)c1nc(-c2ccc(C(F)(F)F)cc2)c[nH]1 | > 50 µM | > 50 µM | 26.5 µM | > 50 µM | > 50 µM | > 50 µM | > 50 µM | > 50 µM
O=C(c1ccc(O)cc1)c1nc(-c2ccc(O)cc2)c[nH]1 | 38.8 µM | 48 µM | 21.4 µM | 48.2 µM | – | – | – | –
COc1cc(C(=O)c2nc(-c3ccc(N(C)C)cc3)c[nH]2)cc(OC)c1OC | 0.141 µM | 0.2 µM | 0.162 µM | 0.129 µM | 0.096 µM | 0.118 µM | 0.12 µM | 0.263 µM
COc1cc(C(=O)c2nc(-c3ccccc3)cn2C(C)C)cc(OC)c1OC | 0.038 µM | 0.018 µM | 0.044 µM | 0.023 µM | 0.062 µM | 0.053 µM | 0.015 µM | 0.114 µM
COc1cc(C(=O)c2nc(-c3ccc(F)cc3)c[nH]2)cc(OC)c1OC | 0.197 µM | 0.32 µM | 0.263 µM | 0.298 µM | 0.114 µM | 0.196 µM | 0.134 µM | 0.353 µM
COc1ccc(-c2c[nH]c(C(=O)c3cc(OC)c(OC)c(OC)c3)n2)cc1 | 0.033 µM | 0.055 µM | 0.059 µM | 0.041 µM | – | 0.061 µM | 0.054 µM | 0.21 µM
COc1cc(C(=O)c2nc(-c3ccccc3)cn2C2CCCC2)cc(OC)c1OC | 0.135 µM | 0.134 µM | 0.161 µM | 0.056 µM | 0.051 µM | 0.056 µM | 0.063 µM | 0.167 µM
COc1ccc(C(=O)c2nc(-c3cc(OC)c(OC)c(OC)c3)c[nH]2)cc1 | 35.4 µM | 11 µM | 11.4 µM | 36 µM | 0.708 µM | 10.4 µM | 5.69 µM | > 50 µM
CCCn1cc(-c2ccccc2)nc1C(=O)c1cc(OC)c(OC)c(OC)c1 | 0.042 µM | 0.037 µM | 0.044 µM | 0.014 µM | 0.049 µM | 0.026 µM | 0.01 µM | 0.072 µM
Cc1ccc(C(=O)c2nc(-c3ccc(C)cc3)c[nH]2)cc1 | 2.54 µM | 3.02 µM | 3.27 µM | 3.69 µM | 3.76 µM | 5.16 µM | 2.41 µM | 6.54 µM
O=C(c1ccccc1)c1nc(-c2ccccc2)c[nH]1 | > 50 µM | > 50 µM | > 50 µM | > 50 µM | > 50 µM | > 50 µM | > 50 µM | > 50 µM
O=C(c1ccc(Br)cc1)c1nc(-c2ccc(Br)cc2)c[nH]1 | 25 µM | 14.4 µM | 17.8 µM | 26.3 µM | 16.9 µM | 18.9 µM | 13.2 µM | 25.5 µM
